In the library only some 3.9% were active in any assay of this set; here they are far more common.
CHOP inhibitor: inhibitors of CHOP induction in ER stress response; CHO-K1 CHOP-promoter luciferase, tunicamycin-induced, 15-18 h; inhibition, % at 10 µM; 220,000 tested, 3.8% active; AID 2732;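 active = compounds that reduced the stress-induced luciferase reporter signal by more than about 70% of percent inhibition, limit read from the data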;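 also: 0% = tunicamycin plus vehicle and 100% = wells without tunicamycin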
697 NFkB inh: inhibitors of the PMA/ionomycin-induced NF-kB reporter in 697 B cells; 697 B-cell NF-kB luciferase reporter, 16 h; inhibition, % at 4 µM; 330,000 tested, 0.33% active; AID 435022; in the data active = inhibition above about 35%
UPR CHOP act: activators of apoptotic arm of unfolded protein response (CHOP); activation, % at 10 µM; 330,000 tested, 0.34% active; CHO-CHOP luciferase reporter, UPR activation, luminescence; percent of tunicamycin response over DMSO baseline;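 active = at 10 µM dose, activation of 40% or more, normalized to positive control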;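 also: 100% = tunicamycin at 10 µg/mL and 0% = DMSO alone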
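Dosing – one dose, 10 µM in 0.5% DMSO · System – CHO-CHOP cells, stable luciferase reporter of PERK-eIF2a-CHOP signalling · Input – 500 cells/well · Control set – tunicamycin 10 µg/mL final as positive, DMSO-only wells as negative · Timing – 6 h compound treatment, 37 °C · Measure – % activation vs tunicamycin · Technique – luminescence read with Steady-Glo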
Gli-Sufu antag: antagonists of Gli-Sufu signaling; Sufu-KO-LIGHT fibroblasts, Gli luciferase reporter luminescence; inhibition, % at 5 µM; 340,000 tested, 0.74% active; AID 588413;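 active = inhibition above about 55%, limit read from the data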;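 also: 0% = DMSO-treated cells and 100% = wells with medium but no cells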
Jurkat NFkB inh: lowers PMA/ionomycin-induced NF-kB signal in Jurkat cells; AID 435003; inhibition, % at 4 µM; PMA/ionomycin-induced NF-kB luciferase reporter, luminescence; 330,000 tested, 0.53% active; in the data active = inhibition above about 50%
XBP1 UPR activ: adaptive UPR (XBP1) activation; 330,000 tested, 0.33% active; activation, % at 20 µM; CHO-XBP1 luciferase reporter, IRE1-XBP1 UPR activation, luminescence; percent of tunicamycin response, DMSO as zero;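 active = versus positive control, 20 µM dose yields 30% or more activation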;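 also: 100% = tunicamycin at 10 µg/mL and 0% = DMSO only wells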
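Material – CHO cell line with stable XBP1 luciferase reporter · Buffer or medium – F12 plus 10% FBS · Compound – single point, 20 µM final compound, 1% DMSO · Schedule – 16-18 h cell attachment at 37 °C, then 6 h compound exposure · Signal – Steady-Glo luminescence read · Benchmarks – high control tunicamycin 10 µg/mL final, low control DMSO vehicle only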
The depositor's hits bear a star; / = not tested or not shown.

SMILES | CHOP inhibitor | 697 NFkB inh | UPR CHOP act | Gli-Sufu antag | Jurkat NFkB inh | XBP1 UPR activ
O=c1c2ccccc2nc2n1CCS2(=O)=O | 84* | 17 | 1 | 5 | 13 | -6
CN1CCN(c2nc3c(c(=O)n(C)c(=O)n3C)n2Cc2ccc(F)cc2)CC1 | / | 4 | 0 | 4 | 5 | -5
Cc1ccc(S(=O)(=O)N2CCOCC2)cc1C(=O)OCC(=O)NCCc1ccc(F)cc1 | / | 17 | 2 | 30 | 1 | 0
Cc1ccc(CSc2ncnc3ccccc23)cc1 | 2 | -9 | 2 | -15 | -7 | 2
CCOC(=O)Cn1c(=NC(=O)CN2C(=O)CCC2=O)sc2cc(S(N)(=O)=O)ccc21 | -1 | -15 | 1 | -6 | -1 | 0
CC1CCCC(NC(=O)c2cn(C)c3ccc(S(=O)(=O)N4CCCC4)cc3c2=O)C1C (centres undefined) | 80* | -5 | -1 | / | 3 | 0
COc1cc(CN2CC(=O)N(c3cccc(Cl)c3C)C2=S)cc(OC)c1OC | / | -12 | 1 | 15 | 4 | -6
Cc1ccsc1/C=N/NC(=O)CSCc1ccc(Cl)cc1 | 92* | -9 | -3 | -8 | 1 | -5
CC(NC(=O)COC(=O)/C=C/c1ccc2c(c1)OCO2)c1ccccc1 (centres undefined) | / | 14 | -2 | -17 | -14 | -4
O=C(NNC(=O)c1ccc(-c2ccccc2)cc1)c1ccccc1 | 81* | -15 | 6 | -25 | -15 | -2
CCc1ccc(-c2nc(CN3CCC(C(=O)NCc4ccccc4OC)CC3)c(C)o2)cc1 | 79* | 3 | 3 | -13 | 11 | 5
COc1ccc(-c2ccc(/C=C3/C(=N)N4C=CSC4=NC3=O)o2)c([N+](=O)[O-])c1 | 82* | / | / | 1 | / | /
Cc1ccc(Nc2cc(C)c(O)c(C)c2)cc1 | / | -59 | 7 | 4 | -24 | 0
COc1ccc(OC)c(C2C(C(=O)c3ccco3)=C(O)C(=O)N2CC2CCCO2)c1 (centres undefined) | / | 11 | 1 | -10 | 0 | 0
Cc1ccc(NC(=O)[C@H](C)NC(=O)C2CCN(C(=O)[C@@H](N)CC(C)C)CC2)cc1 | / | 7 | 1 | 11 | 1 | 4
CCOC(=O)N1CCN(c2nc(-c3ccc(F)cc3)cs2)CC1 | 78* | -9 | 2 | -16 | -15 | 4
COc1ccc(S(=O)(=O)N2CCCCC2)cc1NC(=O)Cc1c[nH]c2ccccc12 | 25 | 12 | 2 | 2 | 1 | -1
CC(C)(Oc1ccc(Cl)cc1)C(=O)OCn1nnc2ccccc2c1=O | 78* | -9 | 0 | -1 | 11 | -1
COc1ccc(OC(C)C(=O)NC2CCCCCCC2)cc1 (centres undefined) | / | 7 | 1 | -4 | -9 | -3
CC(C)c1ccc(CNC(=O)CSCC(=O)Nc2ccc3ccccc3c2)cc1 | 86* | 0 | 3 | 2 | 5 | -2
CC(C)Cn1c(=O)c(C(=O)Nc2ccccc2S(N)(=O)=O)c(O)c2ccccc21 | 73* | 19 | 0 | 0 | -5 | 8
CN=C1SC(CC(=O)Nc2ccccc2F)C(=O)N1C (centres undefined) | 10 | 10 | -1 | -5 | 2 | 0
CCOc1cc(C)cc2oc(=O)cc(-c3ccccc3)c12 | 48 | 7 | 2 | 0 | 16 | -3
O=C(CSc1cc(Cl)ccc1Cl)NCC(=O)Nc1ccc(F)c(F)c1F | 72* | -27 | 2 | 1 | -3 | -1
COc1cccc(OC)c1C(=O)Nc1ccccc1N1CCCCC1 | / | 8 | -1 | -8 | 1 | -5
SMILES | CHOP inhibitor | 697 NFkB inh | UPR CHOP act | Gli-Sufu antag | Jurkat NFkB inh | XBP1 UPR activ
COc1ccc2oc(C(=O)NC3(C)CCS(=O)(=O)C3)c(C)c2c1 (centres undefined) | / | 5 | 0 | -5 | 9 | -3
O=C(CCC(=O)OCCCC(F)(F)C(F)(F)F)Nc1ccc(Cl)cc1Cl | 80* | -4 | -4 | -22 | -6 | -3
COc1cc(OC)cc(C(=O)NCC(=O)N2CCN(c3ccc(O)cc3)CC2)c1 | / | -9 | -1 | 58* | 27 | 0
CN1CCN(c2ccc(NC(=O)CSc3nnnn3-c3ccccc3F)cc2)CC1 | / | -26 | 0 | -1 | -36 | -3
CCN(CC)S(=O)(=O)c1ccc(NC(=O)CNC2CCCCC2)cc1 | / | 1 | -1 | 4 | -21 | -2
O=c1ccc2cc(S(=O)(=O)N3CCN(c4ccccc4)CC3)ccc2[nH]1 | / | -4 | -3 | 0 | -7 | 2
Cc1nc(NCc2ccccc2)[nH]c(=O)c1CCC(C)C | 76* | 6 | 1 | 5 | 0 | 0
CCOC(=O)c1c(S(=O)(=O)Nc2ccccn2)c(C)n(C)c1C | / | 5 | 1 | 2 | 1 | 2
CC(=O)N1CC=C2C(C#N)=C(N)C(C#N)(C#N)C(CCc3ccccc3)C2C1 (centres undefined) | 73* | -4 | -1 | 35 | 6 | -1
COc1ccc(NC(=O)Cn2nnc(-c3ccccc3NC(=O)c3ccco3)n2)cc1 | 82* | -30 | -4 | 17 | 37 | 1
CCOC(=O)c1ccc(S(=O)(=O)Nc2ccc(N3CCOCC3)cc2)cc1 | / | -2 | 0 | 27 | 5 | 6
CN(C)c1nn(C(=O)Nc2cccc(C(F)(F)F)c2)cc1-c1ccccc1 | 90* | 13 | -1 | -7 | -5 | -1
Cc1ccc(S(=O)(=O)c2nc(Nc3nccs3)sc2Cl)cc1 | 72* | -6 | -3 | -1 | 6 | -4
COc1cccc(C2=NN(C(=O)c3cccs3)C(O)(C(F)(F)F)C2)c1 (centres undefined) | 75* | 12 | 1 | -14 | -7 | 11
COc1ccccc1Oc1ccc2c(c1)C(=O)N(c1cccc(O)c1)C2=O | 90* | -26 | 5 | -10 | -4 | -2
Oc1ccc(Br)cc1/C=N/Nc1nc(N2CCCCC2)nc(N2CCOCC2)n1 | 15 | 22 | 2 | -1 | -16 | -3
N=c1c2c(n(Cc3ccccc3)c3c1CCC3)CCC2 | / | 2 | 0 | -4 | 40 | -7
O=C1CCCCC1C(Nc1ccc(Cl)cc1)c1ccccc1 (centres undefined) | 94* | 9 | 1 | 3 | 14 | 0
C=CCOC(=O)C1=C(C)NC(SCC(=O)N(CC)CC)=C(C#N)C1c1ccco1 (centres undefined) | / | -2 | -3 | 6 | -28 | 1
O=C1NC(=Nc2ccc3ccccc3c2)S/C1=C/c1ccco1 | 86* | -1 | 2 | -14 | -16 | 0
